Only some compounds are listed: those with a hit (about 2.2% of all), similar ones and a draw of the others.
NF-kB expr up: compounds increasing NF-kB expression in human neuronal cells; NF-kB reporter expression; hits give high values; fold change at 12.5 µM; hit rate 1.6% among 190,000; AID 1239; in the data active means fold change above about 3.3
PPC-1+TRAIL kill: PPC-1 cancer cell killing with TRAIL present. PPC-1 cells + TRAIL, ATPLite viability luminescence. cell killing (% activity), % at 4 µM or 5 µM. hit rate 0.41% among 220,000. AID 1443;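 active means cell killing above 50% in the first pass at 4 µM, then a duplicate retest at 5 µM averaging 50% or more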;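 further: plate controls were cells with TRAIL plus DMSO for no effect and medium-only wells lacking cells for full effect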
APP 5'UTR act: activates APP 5'UTR luciferase reporter | AID 1276 | activation, % at 2 µM | hit rate 1% among 190,000 | SH-SY5Y APP 5'UTR luciferase reporter, luminescence; zero percent = DMSO vehicle wells;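 active means activation above a set limit, based on mean plus 3 SD of controls, cut at about 140% in these data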
C8 TRAIL sens: caspase-8 TRAIL sensitization | NB7+C8 cells + TRAIL, ATPlite viability luminescence | inhibition (viability loss, TRAIL sensitization), % at 10 µM | hit rate 1% among 360,000;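 active means compounds causing at least 50% loss of cell viability in the single-dose screen, relative to plate controls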
FLuc inhib CS: inhibits firefly luciferase, flagging false hits in luciferase inhibition screens; inhibition, % at 10 µM; hit rate 1.5% among 200,000; ATPLite firefly luciferase biochemical luminescence, 10 min; P08659;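 active means inhibition above about 50% when tested at 10 µM, limit read from the data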
Target sequence (P08659 whole entry, looked up): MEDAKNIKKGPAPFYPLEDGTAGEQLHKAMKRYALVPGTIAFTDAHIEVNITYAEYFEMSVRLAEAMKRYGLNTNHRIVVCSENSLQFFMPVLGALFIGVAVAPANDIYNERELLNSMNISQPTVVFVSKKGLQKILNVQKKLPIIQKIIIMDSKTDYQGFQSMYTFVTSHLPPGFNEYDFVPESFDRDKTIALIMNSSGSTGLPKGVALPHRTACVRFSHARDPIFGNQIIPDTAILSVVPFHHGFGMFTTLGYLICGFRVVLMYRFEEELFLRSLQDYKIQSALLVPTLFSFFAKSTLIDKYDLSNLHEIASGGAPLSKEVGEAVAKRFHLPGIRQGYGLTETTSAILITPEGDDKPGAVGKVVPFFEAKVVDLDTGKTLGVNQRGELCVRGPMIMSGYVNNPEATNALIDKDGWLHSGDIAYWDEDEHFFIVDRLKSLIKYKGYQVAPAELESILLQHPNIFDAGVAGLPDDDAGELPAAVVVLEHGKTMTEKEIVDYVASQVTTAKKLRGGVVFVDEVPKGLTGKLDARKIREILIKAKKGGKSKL
FLuc act counter: firefly luciferase counter-screen for stimulation assays. activation factor at 10 µM. P08659. 200,000 tested, under 10 active. AID 1027. ATPlite luciferase biochemical, luminescence, 10 min; 0 = ATP-free wells, 1 = DMSO control;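 active means luciferase activation factor, scaled between plate controls, of at least 2 with compound at 10 µM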
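Assay system – cell-free luciferase reagent · Medium – PBS-based ATP solution · Dosing – test compounds dosed from 2 mM stocks in 100% DMSO · Timing – 10 min, room temperature · Technique – light output (luminescence) · Measure – luminescence gain marking luciferase activators · Controls – No-ATP low control, compound-free enzyme-plus-ATP high control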
* hit, by the source's call; · = not tested or not shown.

SMILES	NF-kB expr up	PPC-1+TRAIL kill	APP 5'UTR act	C8 TRAIL sens	FLuc inhib CS	FLuc act counter
Cc1c(C(=O)N2CCCC(C)(C(=O)NS(=O)(=O)C3CC3)C2)oc2ccccc12 (stereo not given)	·	·	·	0	·	·
CCCNC(=O)C[C@H]1CC[C@@H]2[C@H](COC[C@@H](O)CN2C(=O)c2ccccn2)O1	·	·	·	-3	·	·
Cc1ccc(S(=O)(=O)N2CCCCC2)cc1C(=O)NCCC1=CCCCC1	·	·	·	14	·	·
CCOC(=O)/C=C(\C)Sc1cc(O)c2ccccc2c1O	·	35	·	72*	·	·
NC(=O)c1ccccc1N/C=C/C(=O)c1ccco1	1.5	19	78	12	40	0.6
COc1ccc(-c2cc(C(=O)N3CCCC3)no2)cc1	·	·	·	62*	·	·
Cc1snc(SCC(=O)c2ccc(Cl)cc2)c1C#N	2.5	-17	101	-2	-6	1.1
O=C(N/N=C/c1cccc(NC(=O)c2ccc(Cl)cc2)c1)c1ccc(O)cc1	·	30	·	61*	·	·
CCC(C)Sc1ccc(-c2nc3ccc(C)cn3c2NCc2ccccc2)cc1OC (stereo not given)	·	·	·	22	·	·
Nc1ncnn1Cc1ccccc1	·	·	·	-8	·	·
O=C(CC[C@H]1O[C@@H](n2cnc3c(NC(=O)c4ccccc4)ncnc32)[C@H](O)[C@@H]1O)NCCc1cc2ccccc2[nH]1	·	·	·	7	·	·
Cc1nc(NC(=S)NC(=O)c2ccccc2)sc1C	·	19	·	63*	·	·
CC(C)C[C@@H](CN1CCC[C@@H]1CN1C(=S)NC[C@@H]1Cc1ccc(O)cc1)N1C[C@H](Cc2ccc(O)cc2)N(CC2CCCCCC2)C1=S	·	·	·	-7	·	·
OCC[C@@H]1C[C@H](O)[C@@H](O)[C@]2(OCc3ccc(CO)cc32)O1	·	·	·	1	·	·
C/C(=N/NC(=O)c1ccco1)c1cccc(NC(=O)c2ccc(C)s2)c1	1.2	25	25	26	69*	0.3
CC(=O)Nc1ccc(/C=N/Nc2nc3ccccc3[nH]2)cc1	1.6	12	20	75*	40	0.6
Cc1cc2c(cc1C)-n1nnnc1C(N1CCN(c3ccccn3)CC1)C(c1ccc3c(c1)OCO3)=N2 (stereo not given)	·	·	·	-12	·	·
CC(C)c1cc(C(=O)N/N=C/c2cccnc2)cs1	1.4	11	-1	40	64*	0.4
Cc1ccccc1NC(=O)c1nc(S(C)(=O)=O)ncc1Cl	·	·	·	-1	·	·
Cn1c(=N)n(CC(=O)O)c2ccccc21	0.96	1	1	-1	0	1
Clc1ccccc1Nc1nc(NCC2CC2)nc2ccsc12	·	·	·	14	·	·
CCCn1c(/N=C/c2ccc3c(c2)OCO3)nc2ccccc21	1.2	-34	-12	-14	37	0.6
COc1cccc(C(NC(C)=O)c2nc(-c3ccccc3)cs2)c1 (stereo not given)	·	·	·	2	·	·
COc1ccc(Nc2nc(N)nc(CCl)n2)cc1	·	30	·	92*	·	·
CC(C)Cn1c(/C=C/c2ccccc2)nc2ccccc21	2.1	4	49	46	58*	0.4
SMILES	NF-kB expr up	PPC-1+TRAIL kill	APP 5'UTR act	C8 TRAIL sens	FLuc inhib CS	FLuc act counter
COc1cc(C2Nc3ccccc3C(=O)N2c2ccc3c(c2)OCCO3)ccc1OCC(C)C (stereo not given)	1.1	27	107	55*	10	0.9
CNc1nnc(-c2ccc(OC)cc2)s1	2.4	40	58	9	63*	0.4
Nc1c(-c2ccccc2)cnn1-c1ccccc1	·	·	·	54*	·	·
COc1ccc(CN(C)C[C@@H]2OCc3cnnn3CCCC(=O)N([C@@H](C)CO)C[C@H]2C)cc1	·	·	·	-1	·	·
c1csc(-c2nc3ccccc3[nH]2)c1	1.8	26	23	-1	24	0.8
CCN(CC)S(=O)(=O)c1cccc(C(=O)OCC(=O)c2ccc3c(c2)OCCO3)c1	1.1	14	6	-3	87*	0.1
CCOC(=O)c1sc(NC(=O)CSc2nc(C)cc(C)n2)c(C#N)c1C	0.95	9	13	-2	-3	1
COc1cccc(CN=C2Nc3ccccc3CS2)c1	3.9*	0	111	0	25	0.8
O=C(c1cc(-c2ccc(F)cc2)on1)N1CCCC1	3.5*	32	80	36	64*	0.4
Cc1ccc(CNc2nc3ccccc3n2C)cc1	·	·	·	58*	·	·

High-throughput results (PubChem)
